# Assay results collected from several papers.
# CYP3A4: Cytochrome P450 3A4 (CYP3A4, Homo sapiens, UniProt P08684)
# HDAC11: Histone deacetylase 11 (HDAC11, Homo sapiens, UniProt Q96DB2)
# ALDH2: Aldehyde dehydrogenase, mitochondrial (ALDH2, Homo sapiens, UniProt P05091)
# CHRM1: Muscarinic acetylcholine receptor M1 (CHRM1, Homo sapiens, UniProt P11229)
Compound,target,assay,conditions,IC50
C=CCn1c(=O)c2cnc(Nc3ccc(N4CCN(C)CC4)cc3)nc2n1-c1ccc2c(n1)[C@@](O)(CC)CC2,CYP3A4,"enzyme activity, inhibitor",,7 µM
CCc1oc2ccccc2c1C(=O)c1cc(Br)c(O)c(Br)c1,"Solute carrier organic anion transporter family member 1B1 (SLCO1B1, Homo sapiens, UniProt Q9Y6L6)","transporter uptake, inhibitor, radiometric",oocytes,1.54 µM
O=C(O)c1cc(-c2ccc(-n3ccnn3)cc2)c2ccc(-c3ccc(C(F)(F)F)cc3)cc2c1,CYP3A4,"enzyme activity, inhibitor",,7.07 µM
COc1ccc(N(Cc2csc(-c3ccc(Br)cc3)n2)C(=O)CCCCCC(=O)NO)cc1,HDAC11,"enzyme activity, inhibitor",,> 10 µM
CCc1cnn2c(NCc3ccc[n+]([O-])c3)cc(N3CCCC[C@H]3CCO)nc12,"Tyrosine-protein kinase JAK1 (JAK1, Homo sapiens, UniProt P23458)","enzyme activity, inhibitor, ELISA",,0.062 µM
COc1ccc(N(Cc2nc(-c3ccc(F)cc3)cs2)C(=O)CCCCCC(=O)NO)cc1,HDAC11,"enzyme activity, inhibitor",,> 10 µM
OC[C@H]1O[C@@H](Oc2ccc(O)c3cccc(O)c23)[C@H](O)[C@@H](O)[C@@H]1O,ALDH2,"enzyme activity, inhibitor, fluorescence",,< 10 µM
Cc1cc2c(C(N)=O)c(N)n(-c3c(C)ccc(O)c3C)c2nc1C,"RAF proto-oncogene serine/threonine-protein kinase (RAF1, Homo sapiens, UniProt P04049, Y340D/Y341D)","enzyme activity, inhibitor, ADP detection",,0.0044 µM
O=C1Nc2ccccc2C12CC2c1cc(Cl)c(O)c(Cl)c1 (centres unmarked),ALDH2,"enzyme activity, inhibitor, fluorescence",,> 50 µM
CCCN(CCC)S(=O)(=O)c1ccc(C(=O)O)cc1,"Taste receptor type 2 member 14 (TAS2R14, Homo sapiens, UniProt Q9NYV8)","inositol phosphate, antagonist, TR-FRET",,600 µM
Nc1nc2c(s1)C(c1ccccc1Cl)CC(=O)N2 (centres unmarked),ALDH2,"enzyme activity, inhibitor, fluorescence",,< 10 µM
CN(C)CCC=C1c2ccccc2CCc2ccccc21,"Short transient receptor potential channel 5 (Mus musculus, UniProt Q9QX29)","ion current, inhibitor, patch clamp",,2.88 µM
Nc1cnccc1Nc1ccc(Cl)c(Cl)c1,"Endonuclease III-like protein 1 (NTHL1, Homo sapiens, UniProt P78549)","enzyme activity, inhibitor",,> 100 µM
O=C(CCNC(=O)CNC(=O)CC(c1ccccc1)(c1ccccc1)c1ccccc1)NC[C@@H]1CCCN(Cc2ccc(F)nc2)C1,CHRM1,"ligand displacement, radioligand",cell membranes,> 30 µM
CN(C)C(=O)c1cc2cnc(Nc3ccc(-c4ccc5c(=O)cc(N6CCOCC6)oc5c4)cc3)nc2n1C1CCCC1,CYP3A4,"enzyme activity, inhibitor, fluorescence",pH 8,56.1 µM
O=C(CCNC(=O)CNC(=O)CC(c1ccccc1)(c1ccccc1)c1ccccc1)NCC1CCN(Cc2ccc(F)cc2)CC1,CHRM1,"ligand displacement, radioligand",cell membranes,5.9 µM
CNC(=O)[C@H](Cc1c[nH]c2ccccc12)NC(=O)[C@@H](CC(=O)NO)CC(C)C,"Collagenase 3 (MMP13, Homo sapiens, UniProt P45452)","enzyme activity, inhibitor",,0.000129 µM
